In ChEMBL document CHEMBL3243965, “Potential antiinflammatory compounds. 1. Antiinflammatory phenylpiperidine derivatives” (J Med Chem, 1979):
Calls of active or inactive are those of the source. No cut-off for these calls is given here.

Assays:
Rattus norvegicus [1] = assay: Antiinflammatory activity in Wistar rat assessed as inhibition of carrageenan-induced paw swelling at 2 x 50 mg/kg, po administered 0.5 to 3 hrs prior to carrageenan challenge measured after 2.5 hrs by plethysmographic analysis relative to control; format: functional
In short: (§1)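 Female Wistar rats (in-house bred, 140–170 g; groups of four) were dosed orally twice, 3 and 0.5 h before a plantar injection of 0.1 mL 1% carrageenan in 0.9% saline into the right hind foot. Both feet were measured by mercury-displacement plethysmography 2.5 h later, and the right-minus-left difference was taken. Group mean % inhibition was calculated against ten concurrent saline-dosed controls, with significance at p < 0.02.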

[2] = Toxicity in po dosed mouse; format: organism-based; settings: in vivo
Rattus norvegicus [3] = assay: Antiinflammatory activity in Wistar rat assessed as inhibition of carrageenan-induced paw swelling at 2 x 100 mg/kg, po administered 0.5 to 3 hrs prior to carrageenan challenge measured after 2.5 hrs by plethysmographic analysis relative to control; format: functional; settings: for inhibition in vivo at 100 mg/kg: Rattus norvegicus, Wistar; in short: as §1
Canis familiaris = assay: Toxicity in dog at 150 mg/kg; format: organism-based, Canis lupus familiaris; design: dose 150 mg/kg; settings: in vivo
Rattus norvegicus [4] = assay: Antiinflammatory activity in Wistar rat assessed as inhibition of carrageenan-induced paw swelling at 100 mg/kg, po administered 0.5 to 3 hrs prior to carrageenan challenge measured after 2.5 hrs by plethysmographic analysis relative to control; format: functional
In short: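 Groups of four female Wistar rats (140–170 g) were dosed orally twice (2 × 50 or 2 × 100 mg/kg), at 3 and 0.5 h before plantar injection of 0.1 mL 1% carrageenan in 0.9% saline into the right hind foot. Right minus left foot volume was read by mercury-displacement plethysmograph at 2.5 h. Mean group swelling was expressed as % inhibition versus ten concurrent saline-dosed controls; significance p < 0.02.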

Compound | inhibition in vivo at 50 mg/kg (Rattus norvegicus [1]) [%] | LD50 [2] [mg/kg] | inhibition in vivo at 100 mg/kg (Rattus norvegicus [3]) [%] | also measured
CC(C(=O)O)c1ccc(N2CCCCC2)cc1 (stereo unspecified) | 68 | 800 |  | 
CC(C(=O)O)c1ccc(N2CCCCC2)c(Cl)c1 (stereo unspecified) |  | 1200 | 53 | 
CC(CNC(=O)C(F)(F)F)c1ccc(N2CCCCC2)cc1 (stereo unspecified) | 32 | 600 |  | 
NCCCCc1ccc(N2CCCCC2)cc1.O=C(O)O |  | 600 | 54 | 
CC(CN)c1ccc(N2CCCCC2)c(Cl)c1.Cl (stereo unspecified) | 39 | 600 |  | 
CCCCC1C(=O)N(c2ccccc2)N(c2ccccc2)C1=O [PHENYLBUTAZONE] |  |  | 50 | 
CN(CCc1ccc(N2CCCCC2)cc1)C(=O)C(F)(F)F.Cl |  | 1600 | 38 | 
O=C(O)Cc1ccc(N2CCCCC2)c(Cl)c1 |  | 800 | 43 | 
CNCCc1ccc(N2CCCCC2)cc1.O=C(O)CCC(=O)O | 33 | 600 |  | 
Cl.NCCc1cccc(N2CCCCC2)c1 | 39 | 600 |  | 
CC(CN)c1cccc(N2CCCCC2)c1 (stereo unspecified) |  | 600 |  | inhibition (Rattus norvegicus [3]; at 100 mg/kg): inactive
CC(CO)c1ccc(N2CCCCC2)cc1 (stereo unspecified) |  | 1600 | 71 | 
CC(C)c1ccc(N2CCCCC2)cc1.Cl | 30 | 1200 |  | 
OCCc1ccc(N2CCCCC2)cc1 |  | 1200 | 51 | 
CC(N)Cc1ccc(N2CCCCC2)cc1.O=C(O)CCC(=O)O (stereo unspecified) | 33 | 600 |  | 
NCCCCc1ccc(N2CCCCC2)c(Cl)c1.O=C(O)CCC(=O)O |  | 1600 | 71 | 

Compound | inhibition in vivo at 50 mg/kg (Rattus norvegicus [1]) [%] | LD50 [2] [mg/kg] | inhibition in vivo at 100 mg/kg (Rattus norvegicus [3]) [%] | also measured
C[C@]12CCC(=O)C=C1CC[C@@H]1[C@@H]2[C@@H](O)C[C@@]2(C)[C@H]1CC[C@]2(O)C(=O)CO [HYDROCORTISONE] | 35 |  |  | 
O=C(O)Cc1ccc(N2CCCCC2)cc1 |  | 800 | 51 | 
O=C(Cc1ccc(N2CCCCC2)cc1)NCCc1ccc(N2CCCCC2)cc1 |  | 1600 | 22 | 
CC(CN)c1ccc(N2CCCCC2)cc1.Cl (stereo unspecified) | 57 | 600 |  | Activity (Canis familiaris): Toxic
c1cc(N2CCCCC2)ccc1CCN1CCCCC1 | 46 | 400 |  | 
Cl.NCCc1ccc(N2CCCCC2)c(Cl)c1 |  | 800 |  | inhibition in vivo at 100 mg/kg (Rattus norvegicus [4]): 58%
O=C(NCCc1ccc(N2CCCCC2)cc1)C(F)(F)F |  | 1600 | 60 | 
CC(CN(C)C)c1ccc(N2CCCCC2)cc1.Cl (stereo unspecified) |  | 600 | 70 | 
CC(C)(O)c1ccc(N2CCCCC2)cc1 |  | 600 |  | inhibition (Rattus norvegicus [1]; at 50 mg/kg): inactive
NCC(C(=O)O)c1ccc(N2CCCCC2)cc1 (stereo unspecified) |  | > 1600 | 40 | 
Cl.[2H]C([2H])(N)C(C)c1ccc(N2CCCCC2)cc1 (stereo unspecified) | 47 | 600 |  | 
Cl.NCCc1ccc(N2CCCCC2)cc1 |  | 1200 |  | inhibition in vivo at 100 mg/kg (Rattus norvegicus [3]; po): 55%
NCCc1ccc(N2CCCCC2)cc1.O=C(O)O |  | 800 |  | inhibition (INH) (Rattus norvegicus [3]): 54%
NCCCCCCc1ccc(N2CCCCC2)cc1.O=C(O)CCC(=O)O |  | 1200 | 57 | 
CC(C)(CN)c1ccc(N2CCCCC2)cc1.O=C(O)CCC(=O)O | 34 | 400 |  | 
